This is an account of results in ChEMBL document CHEMBL1156692, “Synthesis of novel 7-benzylamino-2H-1,4-benzoxazin-3(4H)-ones as anticonvulsant agents” (Eur J Med Chem, 2008).

SMILES strings stand for the structures.

A short description of data set [1]: Neurotoxicity in ip dosed C57B/6 mouse after 30 mins by rotarod test. The class given is toxicity, organism-based. The conditions noted are these: in vivo. The method, boiled down:
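Minimal neurotoxicity in mice was scored on the rotarod, 30 min after i.p. administration. TD50 was reported in mg/kg with a range in parentheses.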
(In the rotarod test animals must keep their balance on a rotating rod.)

Data set [2] concerns Mus musculus. Put plainly: Anticonvulsant activity in ip dosed C57B/6 mouse assessed as inhibition of maximal electroshock-induced seizures. The class given is functional. Conditions: C57B/6, ip. (In general: In the maximal electroshock model the usual endpoint is tonic extension of the hind limbs.)
Data set [3] is filed under the species Mus musculus. Put plainly: Protective index, ratio of TD50 for C57B/6 mouse by rotarod test to ED50 for C57BL/6 mouse by MES test. The class given is functional.
Data set [4] relates to Mus musculus. In words: Anticonvulsant activity in C57B/6 mouse assessed as inhibition of pentylenetetrazole-induced clonic seizures at 50 mg/kg, ip after 0.5 hrs relative to control. Conditions: dose 100 mg/kg; route intraperitoneal; in the assay text read “100 mg/kg” for “50 mg/kg”. The class given is functional. Further details: scale not given: the % may be the effect or the level left. The procedure, abridged: (§1)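 Seizures in mice were induced by pentylenetetrazole 85 mg/kg in saline, s.c., 30 min after i.p. test agent. Animals were caged singly and watched for 30 min. Clonic and tonic seizures and deaths were counted.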

The test system of data set [5] is Mus musculus. Put plainly: Anticonvulsant activity in C57B/6 mouse assessed as inhibition of pentylenetetrazole-induced tonic seizures at 50 mg/kg, ip after 0.5 hrs relative to control. The conditions noted are these: route intraperitoneal. More on the design: scale not given: the % may be the effect or the level left. The class given is functional. The method, boiled down: as §1

In data set [6] the test system is Mus musculus. Put plainly: Anticonvulsant activity in C57B/6 mouse assessed as inhibition of isoniazid-induced clonic seizures at 50 mg/kg, ip after 0.5 hrs relative to control. More on the design: scale not given: the % may be the effect or the level left. The conditions noted are these: route intraperitoneal. The class given is functional. The procedure, abridged:
(§2)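 Isoniazid-induced seizure model in mice. Isoniazid 250 mg/kg was given 30 min after i.p. test agent. Clonic seizures, tonic seizures and lethality were counted. Treated groups were compared with the control group.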

Data set [7] has as its system Mus musculus. Put plainly: Anticonvulsant activity in C57B/6 mouse assessed as inhibition of isoniazid-induced tonic seizures at 50 mg/kg, ip after 0.5 hrs relative to control. The class given is functional. More on the design: scale not given: the % may be the effect or the level left. Conditions: route intraperitoneal. The method, boiled down:
as §2

For data set [8], the system named is Mus musculus. In words: Toxicity in isoniazid-induced seizure C57B/6 mouse model assessed as lethality at 50 mg/kg, ip after 0.5 hrs relative to control. The class given is organism-based. More on the design: dose 50 mg/kg, route intraperitoneal. Conditions: in vivo. The procedure, abridged: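 Mice received the test agent i.p., then isoniazid 250 mg/kg 30 min later. Clonic seizures, tonic seizures and lethality were recorded, and treated groups were compared with a control group.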

Data set [9] concerns Mus musculus. In words: Anticonvulsant activity in C57B/6 mouse assessed as inhibition of strychnine-induced clonic seizures at 50 mg/kg, ip after 0.5 hrs relative to control. The class given is functional. More on the design: scale not given: the % may be the effect or the level left. Conditions: route intraperitoneal. The procedure, abridged:
(§3)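 Strychnine chlorhydrate in saline (1.2 mg/kg) was injected s.c. into mice 30 min after i.p. test agent. Animals were caged singly and observed for 30 min. Seizure onset time, clonic and tonic seizure counts and lethality were recorded. Controls received vehicle only.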

In data set [10] the test system is Mus musculus. Put plainly: Anticonvulsant activity in C57B/6 mouse assessed as inhibition of strychnine-induced tonic seizures at 50 mg/kg, ip after 0.5 hrs relative to control. The class given is functional. Further details: scale not given: the % may be the effect or the level left. Conditions: route intraperitoneal. The procedure, abridged: as §3
Data set [11] relates to Mus musculus. Put plainly: Toxicity in strychnine-induced seizure C57B/6 mouse model assessed as lethality at 50 mg/kg, ip after 0.5 hrs relative to control. The class given is organism-based. Further details: dose 50 mg/kg, route intraperitoneal. The conditions noted are these: in vivo. The procedure, abridged:
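Test agent given i.p.; controls received vehicle only. After 30 min, strychnine chlorhydrate 1.2 mg/kg in saline was injected s.c. Mice were caged individually and observed 30 min, recording seizure onset time, clonic and tonic seizure numbers and lethality.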

As usually defined, the TD50 is the 50% point of the dose-response relation for the toxic effect studied. Molecule `O=C1COc2cc(NCc3ccccc3Cl)ccc2N1` displayed a TD50 at 0.5 h in data set [1] above 300 mg/kg.

By ED50 is commonly meant the dose that gives a 50% effect, or the effect in half of the subjects. For `O=C1COc2ccccc2N1`, the ED50 in the data set with Mus musculus [2] turned out to be 300 mg/kg. For the same molecule, in [1], the TD50 at 0.5 h is above 300 mg/kg.

Turning to `O=C1COc2cc(NCc3cccc(F)c3)ccc2N1`, the TD50 at 0.5 h in [1] came out at 228 mg/kg.

Regarding `O=C1COc2cc(NCc3ccccc3)ccc2N1`, the TD50 at 0.5 h in data set [1] was determined as 182 mg/kg.

The molecule `O=C1COc2cc(NCc3ccc(F)cc3)ccc2N1` showed a TD50 at 0.5 h in data set [1] of 228 mg/kg.

On to `O=C1COc2cc(NCc3ccc(Br)cc3)ccc2N1`, for which, in [1], the TD50 at 0.5 h is above 300 mg/kg.

For the molecule `Cc1ccc(CNc2ccc3c(c2)OCC(=O)N3)cc1`, the TD50 at 0.5 h in [1] was above 300 mg/kg.

`O=C1COc2cc(NCc3ccccc3F)ccc2N1` had a TD50 at 0.5 h in data set [1] of 183 mg/kg.

`O=C1COc2cc(NCc3ccc(Cl)cc3)ccc2N1` registered a TD50 at 0.5 h in [1] above 300 mg/kg.

With `CN(Cc1ccc(F)cc1)c1ccc2c(c1)OCC(=O)N2C`, in data set [1], the TD50 at 0.5 h was above 300 mg/kg.

In the case of `O=C1COc2cc(NCc3ccc4c(c3)OCO4)ccc2N1`, the ED50 in the data set with Mus musculus [2] stood at 63.4 mg/kg. The same molecule showed a TD50 at 0.5 h in data set [1] above 300 mg/kg. Besides, in the data set listed under Mus musculus [3], the Ratio is recorded as above 4.7.

For `CCOc1ccc(CNc2ccc3c(c2)OCC(=O)N3)cc1`, the TD50 at 0.5 h in data set [1] was above 300 mg/kg.

Turning to `NC(=O)N1c2ccccc2C=Cc2ccccc21` [CARBAMAZEPINE], the ED50 in the data set with Mus musculus [2] was 9.2 mg/kg. In data set [1], the TD50 at 0.5 h came to 74.4 mg/kg. For the same molecule, the Activity in the data set with Mus musculus [4] came to 100%; with Mus musculus [5] it was 20%; with Mus musculus [6], 10%; in the data set with Mus musculus [7], 10%; with Mus musculus [8], 0%; with Mus musculus [9] it was 40%. For the same molecule, the results for the Activity in the data set on Mus musculus [10] and in the data set with Mus musculus [11] were 30% and 0%, respectively.
